Laboratory results as given in ChEMBL document CHEMBL5321214, “Targeting the multifaceted neurotoxicity of Alzheimer's disease by tailored functionalisation of the curcumin scaffold” (Eur J Med Chem, 2023).
Active and inactive are the calls of the source. The calls are words filed in the database; no cut-off is given here.

Key:
[1] = system: Microglia; experiment: Cytotoxicity against Sprague-Dawley rat microglial cells assessed as decrease in cell viability at 20 uM incubated for 24 hrs by MTT assay; assay type: toxicity, cell-based
Procedure, shortened: (§1)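 Primary rat microglia, 6×10^4 cells/well, switched to serum-free medium 1 h before 24 h exposure (1–20 μM, DMSO ≤0.1%). MTT 0.18 mg/mL for 4 h at 37 °C, formazan dissolved in DMSO, absorbance 570 nm (reference 630 nm). Vehicle-treated cells = 100% viability.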

[2] = Effect on TNF-alpha release in Sprague-Dawley rat microglial cells at 10 uM by ELISA; assay type: toxicity, cell-based; conditions: microglia
Procedure, shortened: (§2)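 Primary cortical rat microglia in DMSO (≤0.1%) or vehicle for 1 h, then 100 ng/mL LPS for 24 h. TNF-α and IL-1β in culture medium by ELISA against standard curves (pg/mL), expressed as % of LPS-stimulated cultures. Mean ± SEM of 3 independent experiments; one-way ANOVA, Holm-Sidak test.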

[3] = Effect on IL-1 beta release in Sprague-Dawley rat microglial cells at 10 uM by ELISA; assay type: toxicity, cell-based; conditions: microglia; procedure, shortened: as §2
[4] = system: Microglia; experiment: Antiinflammatory activity against Sprague-Dawley rat microglial cells assessed as inhibition of LPS-induced TNF-alpha production at 1 to 10 uM pretreated with compound for 1 hr followed by LPS stimulation for 24 hrs by ELISA; assay type: functional, cell-based; conditions: dose 1-10 µM, time 25.0 hrs; procedure, shortened: as §2
[5] = system: Microglia; experiment: Antiinflammatory activity against Sprague-Dawley rat microglial cells assessed as inhibition of LPS-induced IL-1 beta production at 1 to 10 uM pretreated with compound for 1 hr followed by LPS stimulation for 24 hrs by ELISA; assay type: functional, cell-based; conditions: dose 1-10 µM, time 25.0 hrs; procedure, shortened: as §2
[6] = system: Microglia; experiment: Cytotoxicity against Sprague-Dawley rat microglial cells assessed as decrease in cell viability at 10 uM incubated for 24 hrs by MTT assay; assay type: toxicity, cell-based; procedure, shortened: as §1
[7] = Effect on TNF-alpha release in Sprague-Dawley rat microglial cells at 5 uM by ELISA; assay type: toxicity, cell-based; conditions: microglia; procedure, shortened: as §2
[8] = Effect on IL-1 beta release in Sprague-Dawley rat microglial cells at 5 uM by ELISA; assay type: toxicity, cell-based; conditions: microglia; procedure, shortened: as §2
[9] = system: Microglia; experiment: Antiinflammatory activity against Sprague-Dawley rat microglial cells assessed as inhibition of LPS-induced TNF-alpha production at 1 to 5 uM pretreated with compound for 1 hr followed by LPS stimulation for 24 hrs by ELISA; assay type: functional, cell-based; conditions: dose 1-5 µM, time 25.0 hrs; procedure, shortened: as §2
[10] = system: Microglia; experiment: Antiinflammatory activity against Sprague-Dawley rat microglial cells assessed as inhibition of LPS-induced IL-1 beta production at 1 to 5 uM pretreated with compound for 1 hr followed by LPS stimulation for 24 hrs by ELISA; assay type: functional, cell-based; conditions: dose 1-5 µM, time 25.0 hrs; procedure, shortened: as §2
[11] = system: Microglia; experiment: Antiinflammatory activity against Sprague-Dawley rat microglial cells assessed as downregulation of TNF-alpha mRNA expression at 5 uM pretreated with compound for 1 hr followed by LPS stimulation for 6 hrs by real-time PCR analysis; assay type: functional, cell-based; conditions: time 7.0 hrs
Procedure, shortened: (§3)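 Primary cortical microglia (postnatal day 1 rat pups, shaken off mixed glial cultures, ~97% Iba1-positive). Compound (DMSO ≤0.1%) for 1 h, then 100 ng/mL ultra-pure E. coli LPS for 6 h. QIAzol RNA extraction, SuperScript IV reverse transcription, real-time PCR. Mean ± SEM, n = 3 in triplicate; one-way ANOVA, Holm-Sidak test.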

[12] = system: Microglia; experiment: Antiinflammatory activity against Sprague-Dawley rat microglial cells assessed as downregulation of IL-1 beta mRNA expression at 5 uM pretreated with compound for 1 hr followed by LPS stimulation for 6 hrs by real-time PCR analysis; assay type: functional, cell-based; conditions: time 7.0 hrs; procedure, shortened: as §3
[13] = system: Microglia; experiment: Antiinflammatory activity against Sprague-Dawley rat microglial cells assessed as downregulation of NLRP3 mRNA expression at 5 uM pretreated with compound for 1 hr followed by LPS stimulation for 6 hrs by real-time PCR analysis; assay type: functional, cell-based; conditions: time 7.0 hrs; procedure, shortened: as §3
[14] = system: SH-SY5Y; experiment: Cytotoxicity against human SH-SY5Y cells assessed as decrease in cell viability at >5 uM incubated for 24 hrs by MTT assay; assay type: toxicity, cell-based
Procedure, shortened: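 SH-SY5Y, 2×10^4 cells/well, grown 24 h then exposed 24 h (1.25–40 μM) at 37 °C, 5% CO2. MTT 0.5 mg/mL in HBSS for 2 h, washed, formazan dissolved in isopropanol, read at 570 nm (reference 690 nm).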

[15] = system: SH-SY5Y; experiment: Antioxidant activity in human SH-SY5Y cells assessed as increase in intracellular GSH level at 2.5 uM incubated for 24 hrs by […] fluorescence analysis; assay type: functional
Procedure, shortened: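 SH-SY5Y (2×10^4 cells/well) grown 24 h, then exposed to 2.5 μM for 24 h at 37 °C. Fluorescent probe added 30 min at 37 °C; read at ex 355/em 460 nm. GSH (μM) from a GSH standard curve. Mean ± SEM of three experiments; one-way ANOVA with Dunnett's test.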

[16] = system: SH-SY5Y; experiment: Antioxidant activity in human SH-SY5Y cells assessed as reduction in intracellular ROS formation at 2.5 uM incubated for 24 hrs followed by incubation with t-BuOOH for 30 mins by H2DCF-DA staining based fluorescence analysis; assay type: functional; conditions: time 24.5 hrs
Procedure, shortened: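 SH-SY5Y (2×10^4 cells/well) exposed to 2.5 μM for 24 h, loaded with H2DCF-DA 30 min at room temperature, probe removed, then challenged with 50 μM t-BuOOH 30 min at room temperature. Fluorescence ex 485/em 535 nm, expressed as % ROS increase. Three independent experiments; one-way ANOVA with Dunnett's test.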

[17] = molecular target: Keap1/Nrf2 (Homo sapiens) (UniProt Q16236+Q14145); experiment: Activation of Keap1/Nrf2 in human SH-SY5Y cells assessed as Nrf2 nuclear translocation by measuring increase in nuclear to cytosolic Nrf2 ratio at 2.5 uM incubated for 3 hrs by western blot analysis; assay type: cell-based; conditions: filed as activator
Procedure, shortened: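 SH-SY5Y seeded 2×10^6 cells/dish, grown 24 h, then exposed 3 h at 37 °C, 5% CO2. Nuclear and cytosolic fractions immunoblotted for Nrf2, membranes stripped and reprobed for β-actin and lamin B1 as loading references. Mean ± SEM of three independent experiments; one-way ANOVA with Dunnett's test.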

[18] = molecular target: Amyloid-beta precursor protein (Homo sapiens) (UniProt P05067); experiment: Anti-oligomeric activity against Abeta42 (unknown origin) assessed as depletion of the formation of toxic HMW Abeta42 oligomers at 5 uM measured at day 7 from sample solubilization by capillary electrophoresis assay; conditions: time 7.0 day
Procedure, shortened: (§4)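 Aβ42 stock diluted to 221 μM in 20 mM sodium phosphate pH 7.4 containing compound (ethanol stocks 1.53 mM). Capillary electrophoresis: BGE 80 mM sodium phosphate pH 7.4, 30 mbar × 3 s hydrodynamic injection, +12 kV, 25 °C, 200 nm detection. Oligomers assigned by effective mobility; HMW oligomer peak quantified semiquantitatively as normalised area %.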

[19] = molecular target: Amyloid-beta precursor protein (Homo sapiens) (UniProt P05067); experiment: Anti-oligomeric activity against Abeta42 (unknown origin) assessed as depletion of the formation of toxic HMW Abeta42 oligomers at 1 uM measured at day 7 to 10 from sample solubilization by capillary electrophoresis assay; conditions: time 7-10 day; procedure, shortened: as §4
[20] = Toxicity against Drosophila W1118 assessed as minimum toxic concentration by measuring eclosion rate measured for 72 hrs
[21] = Toxicity against Drosophila W1118 assessed as proportion of eclosed-flies at 1 uM measured after 72 hrs
[22] = Toxicity against Drosophila W1118 assessed as proportion of eclosed-flies at 10 uM measured after 72 hrs
[23] = Toxicity against Drosophila W1118 assessed as proportion of eclosed-flies at 50 uM measured after 72 hrs
[24] = Toxicity against Drosophila W1118 assessed as proportion of eclosed-flies at 20 uM measured after 72 hrs
[25] = Toxicity against Drosophila W1118 assessed as proportion of eclosed-flies at 30 uM measured after 72 hrs
[26] = system: Drosophila; experiment: Antioxidant activity in Spastin Drosophila (Tubulin/Gal4 RNAi DSpast) neurodegenerative model assessed as decrease in intracelluar ROS level in A2 muscle at 10 uM flies raised in compound-enriched food by DHE staining based fluorescence analysis; assay type: functional, organism-based
Procedure, shortened: (§5)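 Spastin-RNAi (Tubulin-Gal4 cross, 28 °C) third-instar larvae raised on compound-enriched food, dissected in HL3, stained 30 min with 30 μM DHE, fixed in 4% PFA, DAPI counterstained. Confocal imaging (DHE 580–630 nm); two 2500 μm² ROIs per muscle or two 1900 μm² ROIs per brain, 10–15 larvae per group; DHE/DAPI ratio.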

[27] = system: Drosophila; experiment: Antioxidant activity in Spastin Drosophila (Tubulin/Gal4 RNAi DSpast) neurodegenerative model assessed as decrease in intracelluar ROS level in brain at 10 uM flies raised in compound-enriched food by DHE staining based fluorescence analysis; assay type: functional, organism-based; procedure, shortened: as §5
[28] = system: Drosophila; experiment: Downregulation of Nrf2 transcript expression in Spastin Drosophila (Tubulin/Gal4 RNAi DSpast) neurodegenerative model at 10 uM flies raised in compound-enriched food by real-time PCR analysis; assay type: functional
Procedure, shortened: (§6)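 Total RNA from 5 third-instar Spastin-RNAi larvae raised on standard or compound-enriched food; Tubulin-Gal4/+ as control line. One-step SYBR RT-qPCR normalised to Rp49 by the 2^−ΔΔCt method. n = 3 experiments; one-way ANOVA, Tukey's test.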

[29] = system: Drosophila; experiment: Effect on CAT transcript expression in Spastin Drosophila (Tubulin/Gal4 RNAi DSpast) neurodegenerative model at 10 uM flies raised in compound-enriched food by real-time PCR analysis; assay type: functional; procedure, shortened: as §6
[30] = system: Drosophila; experiment: Downregulation of SOD1 transcript expression in Spastin Drosophila (Tubulin/Gal4 RNAi DSpast) neurodegenerative model at 10 uM flies raised in compound-enriched food by real-time PCR analysis; assay type: functional; procedure, shortened: as §6
[31] = system: Microglia; experiment: Antiinflammatory activity against Sprague-Dawley rat microglial cells assessed as downregulation of TNF-alpha mRNA expression at 10 uM pretreated with compound for 1 hr followed by LPS stimulation for 6 hrs by real-time PCR analysis; assay type: functional, cell-based; conditions: time 7.0 hrs; procedure, shortened: as §3
[32] = system: Microglia; experiment: Antiinflammatory activity against Sprague-Dawley rat microglial cells assessed as downregulation of IL-1 beta mRNA expression at 10 uM pretreated with compound for 1 hr followed by LPS stimulation for 6 hrs by real-time PCR analysis; assay type: functional, cell-based; conditions: time 7.0 hrs; procedure, shortened: as §3
[33] = system: Microglia; experiment: Antiinflammatory activity against Sprague-Dawley rat microglial cells assessed as downregulation of NLRP3 mRNA expression at 10 uM pretreated with compound for 1 hr followed by LPS stimulation for 6 hrs by real-time PCR analysis; assay type: functional, cell-based; conditions: time 7.0 hrs; procedure, shortened: as §3

Chain of Amyloid-beta precursor protein (Homo sapiens) (P05067 whole entry): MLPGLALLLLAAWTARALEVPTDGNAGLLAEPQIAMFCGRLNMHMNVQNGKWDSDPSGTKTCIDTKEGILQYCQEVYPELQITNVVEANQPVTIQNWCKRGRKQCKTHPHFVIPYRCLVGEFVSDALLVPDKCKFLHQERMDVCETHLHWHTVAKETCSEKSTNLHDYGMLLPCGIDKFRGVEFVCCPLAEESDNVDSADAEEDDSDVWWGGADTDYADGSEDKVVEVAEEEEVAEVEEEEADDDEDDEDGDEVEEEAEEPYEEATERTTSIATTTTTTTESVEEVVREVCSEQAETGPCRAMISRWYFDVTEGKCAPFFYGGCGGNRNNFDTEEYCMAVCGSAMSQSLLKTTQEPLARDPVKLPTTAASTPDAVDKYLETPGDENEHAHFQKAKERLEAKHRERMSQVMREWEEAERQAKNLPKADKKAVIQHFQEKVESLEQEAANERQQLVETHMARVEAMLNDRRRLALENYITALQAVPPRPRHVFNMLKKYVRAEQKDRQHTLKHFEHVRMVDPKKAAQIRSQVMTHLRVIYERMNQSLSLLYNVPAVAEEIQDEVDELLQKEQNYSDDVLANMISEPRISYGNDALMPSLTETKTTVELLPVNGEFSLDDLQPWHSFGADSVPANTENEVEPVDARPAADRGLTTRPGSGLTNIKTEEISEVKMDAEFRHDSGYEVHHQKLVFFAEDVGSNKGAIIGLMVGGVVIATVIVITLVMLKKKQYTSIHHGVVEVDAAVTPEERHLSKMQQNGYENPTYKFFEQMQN
Chain of Keap1/Nrf2 (Homo sapiens) (Q14145 whole entry, looked up): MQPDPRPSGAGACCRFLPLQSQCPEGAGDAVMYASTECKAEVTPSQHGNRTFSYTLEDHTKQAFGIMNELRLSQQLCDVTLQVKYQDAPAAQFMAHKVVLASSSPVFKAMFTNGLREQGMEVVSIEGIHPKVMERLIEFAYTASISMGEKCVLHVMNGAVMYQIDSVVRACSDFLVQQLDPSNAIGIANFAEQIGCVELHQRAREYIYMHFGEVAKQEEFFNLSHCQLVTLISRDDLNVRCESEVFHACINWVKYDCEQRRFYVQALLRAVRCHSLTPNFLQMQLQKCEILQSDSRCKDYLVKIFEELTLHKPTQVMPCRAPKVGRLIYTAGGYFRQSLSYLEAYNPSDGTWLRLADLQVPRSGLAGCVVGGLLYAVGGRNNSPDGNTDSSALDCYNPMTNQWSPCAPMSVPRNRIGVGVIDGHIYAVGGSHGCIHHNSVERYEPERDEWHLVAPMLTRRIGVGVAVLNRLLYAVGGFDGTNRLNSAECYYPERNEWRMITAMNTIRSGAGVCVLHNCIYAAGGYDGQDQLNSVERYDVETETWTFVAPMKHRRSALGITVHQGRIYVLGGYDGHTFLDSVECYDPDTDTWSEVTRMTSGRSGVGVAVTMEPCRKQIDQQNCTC
Chain of Keap1/Nrf2 (Homo sapiens) (Q16236 whole entry, looked up): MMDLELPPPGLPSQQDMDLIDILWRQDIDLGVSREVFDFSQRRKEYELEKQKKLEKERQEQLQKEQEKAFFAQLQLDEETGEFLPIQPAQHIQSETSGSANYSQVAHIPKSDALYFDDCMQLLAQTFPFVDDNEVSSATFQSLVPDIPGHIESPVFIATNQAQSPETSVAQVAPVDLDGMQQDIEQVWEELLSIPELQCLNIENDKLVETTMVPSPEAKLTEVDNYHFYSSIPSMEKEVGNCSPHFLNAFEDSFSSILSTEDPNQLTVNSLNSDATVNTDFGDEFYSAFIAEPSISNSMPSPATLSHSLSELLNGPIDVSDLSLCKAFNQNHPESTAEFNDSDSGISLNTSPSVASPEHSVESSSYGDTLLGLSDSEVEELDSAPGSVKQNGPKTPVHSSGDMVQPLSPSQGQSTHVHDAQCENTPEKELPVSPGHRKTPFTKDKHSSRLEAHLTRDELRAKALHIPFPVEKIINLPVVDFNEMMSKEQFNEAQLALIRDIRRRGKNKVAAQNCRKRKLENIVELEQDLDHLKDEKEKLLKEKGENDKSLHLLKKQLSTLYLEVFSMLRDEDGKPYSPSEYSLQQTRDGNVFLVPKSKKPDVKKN

Q: For `COc1ccc(/C=C/C(=O)/C(CC(=O)OC(C)(C)C)=C(O)/C=C/c2ccc(OC)cc2)cc1`, which Activity [1] is on record?
A: Toxic

Q: What about the Activity [2] of the same molecule?
A: Non-Toxic

Q: And the Activity [3]?
A: Non-Toxic

Q: And the Activity [4]?
A: Active

Q: And the Activity [5]?
A: Active

Q: For `CCOC(=O)Cn1cc(C/C(C(=O)/C=C/c2ccc(OC)cc2)=C(O)\C=C\c2ccc(OC)cc2)nn1`, which Activity [6] is on record?
A: Toxic

Q: What about the Activity [7] of the same molecule?
A: Non-Toxic

Q: And the Activity [8]?
A: Non-Toxic

Q: And the Activity [9]?
A: Active

Q: What about the Activity [10] of the same molecule?
A: Active

Q: And the Activity [11]?
A: Active

Q: What about the Activity [12] of the same molecule?
A: Active

Q: And the Activity [13]?
A: Active

Q: And the Activity [14]?
A: Toxic

Q: What about the Activity [15] of the same molecule?
A: Active

Q: And the inhibition at 2.5 µM [16]?
A: 28%

Q: What about the Activity [17] of the same molecule?
A: Active

Q: What about the Activity [18] of the same molecule?
A: Active

Q: What about the Activity [19] of the same molecule?
A: Active

Q: What about the MTC [20] of the same molecule?
A: 10 µM

Q: What about the Activity [21] of the same molecule?
A: 94.037%

Q: What about the Activity [22] of the same molecule?
A: 94.732%

Q: And the Activity [23]?
A: 68.373%

Q: What about the Activity [24] of the same molecule?
A: 83.806%

Q: What about the Activity [25] of the same molecule?
A: 81.642%

Q: And the Activity [26]?
A: Active

Q: What about the Activity [27] of the same molecule?
A: Active

Q: What about the inhibition [28] of the same molecule?
A: Active

Q: What about the Activity [29] of the same molecule?
A: inactive

Q: And the inhibition [30]?
A: Active

Q: For `COc1cc(/C=C/C(=O)CC(=O)/C=C/c2ccc(O)c(OC)c2)ccc1O` [CURCUMIN], which Activity [1] is on record?
A: Toxic

Q: What about the Activity [2] of the same molecule?
A: Non-Toxic

Q: And the Activity [3]?
A: Non-Toxic

Q: What about the Activity [4] of the same molecule?
A: Active

Q: What about the Activity [5] of the same molecule?
A: Active

Q: What about the Activity [31] of the same molecule?
A: Active

Q: And the Activity [32]?
A: Active

Q: And the Activity [33]?
A: Active

Q: What about the Activity [18] of the same molecule?
A: Active
